Published values pooled from the literature.
Each line is one published result; the experiments were not run side by side.
Target: Tyrosine-protein kinase CSK (CSK, Homo sapiens, UniProt P41240)

SMILES | test | setting | remaining binding [%]
CNC(=O)[C@@H]1CC[C@@H](n2c(-c3ccc4cnccc4c3)nc3ccc(C(=O)NCc4cccc(C(N)=O)c4)cc32)C1 | binding, competition with immobilised ligand | 1 µM | 100
N[C@@H]1CCN(c2nccc(-c3cnn4ncccc34)n2)C1 | binding | 1 µM | 94
COc1ncc2cc3ccccc3nc2c1C#N | cell-free assay, competition with immobilised ligand | 5 µM | 100
O=C(c1ccc(Nc2ncc(Cl)c(-c3cc4ccccc4s3)n2)cc1)N1CCC(N2CCCC2)CC1 | binding, competition with immobilised ligand | 1 µM | 87
CN(C)c1nccc(-c2cnn3ncccc23)n1 | binding | 1 µM | 68
C[C@H](NC(=O)c1cnc2n1[C@](C)(Cc1ccc(C#N)cc1)C(=O)N2c1cc(Cl)c(F)c(Cl)c1)C(=O)NC1(c2ccccn2)CC1 | cell-free assay, competition with immobilised ligand | 1 µM | 100
CCN1CCN(Cc2ccc(C(=O)Nc3ccc(C)c(Oc4ccc5c(c4)CC(=O)N5)c3)cc2C(F)(F)F)CC1 | binding, competition with immobilised ligand | 1 µM | 100
O=C(NCCCC1CCCCC1)c1ccc(CNC(=O)c2cnn(-c3ccccc3)c2C(F)(F)F)cc1 | cell-free assay, competition with immobilised ligand | 0.1 µM | 100
F[C@@H]1CCN(c2nccc(-c3cnn4ncccc34)n2)C1 | binding | 1 µM | 100
O=C(c1ccc(Nc2ncc(Cl)c(-c3ccc(Cl)s3)n2)cc1)N1CCC(N2CCCC2)CC1 | binding, competition with immobilised ligand | 1 µM | 75
C[C@H]1CCN(c2nccc(-c3cnn4ncccc34)n2)C1 | binding | 1 µM | 83
O=C(c1ccc(Nc2nccc(-c3cc4ccccc4s3)n2)cc1)N1CCC(N2CCCC2)CC1 | binding, competition with immobilised ligand | 1 µM | 100
O=C(Nc1cnc(Oc2ccc(F)cc2)nc1)N1CCc2ncccc2[C@@H]1c1ccc(F)cc1 | cell-free assay, competition with immobilised ligand | 1 µM | 100
CC1CCCN1c1nccc(-c2cnn3ncccc23)n1 (stereo not drawn) | binding | 1 µM | 100
CN1CCN(c2cnc3c(C4CCN(C(=O)c5ccc(OC(F)(F)F)cc5N)CC4)ncnc3c2)CC1 | cell-free assay, competition with immobilised ligand | 1 µM | 100
Cc1ccc(-n2nc(C(C)(C)C)cc2NC(=O)Nc2ccc(-n3c(N)c(C(N)=O)c4nc5ccccc5nc43)cc2)cc1 | cell-free assay, competition with immobilised ligand | 1 µM | 0.9
CN(CCCC(F)(F)F)c1nccc(-c2cnn3ncccc23)n1 | binding | 1 µM | 91
CC(C)CC(=O)N1CCc2nc(-c3ccc(Br)cc3)nc(N(C)Cc3ccccc3)c2C1 | cell-free assay, competition with immobilised ligand | 0.1 µM | 100
COc1cnc(Nc2cccc(S(N)(=O)=O)c2)nc1N1CCN(c2ccccc2)CC1 | binding, competition with immobilised ligand | 1 µM | 100
O=C1CCc2cc(Nc3cc(OC4CCOCC4)c([N+](=O)[O-])cc3Cl)ccc2N1 | cell-free assay, competition with immobilised ligand | 1 µM | 98
O=C(Nc1c[nH]nc1C(=O)NC1CCNCC1)c1cc(F)cc(F)c1 | binding, competition with immobilised ligand | 1 µM | 100
